Measurements as given in ChEMBL document CHEMBL1153955, “Indolylarylsulfones bearing natural and unnatural amino acids. Discovery of potent inhibitors of HIV-1 non-nucleoside wild type and resistant mutant strains reverse transcriptase and coxsackie B4 virus” (J Med Chem, 2009).

Key:
Human alphaherpesvirus 1 [1] = test: Antiviral activity against HSV1 KOS in human HEL cells assessed as protection against virus-induced cytopathicity; format: functional, organism-based; conditions: Human alphaherpesvirus 1, KOS
[2] = Cytotoxicity against MDCK cells assessed as drug level causing microscopically detectable alteration of normal cell morphology; format: cell-based, Canis lupus familiaris; conditions: dog
[3] = system: Mammalian orthoreovirus 1; test: Antiviral activity against Reovirus 1 in african green monkey Vero cells assessed as protection against virus-induced cytopathicity; format: functional, organism-based; conditions: Mammalian orthoreovirus 1, Vero
How it was run: (§1)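 Confluent cell monolayers inoculated with 100 CCID₅₀ virus. After 1-2 h adsorption, residual virus removed and cultures incubated with varying compound concentrations. Cytopathicity scored once it reached completion in untreated infected controls. EC₅₀ = dose reducing virus-induced cytopathogenicity by 50%.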

[4] = Antiproliferative activity against human Molt4/C8 cells after 3 days; format: cell-based; conditions: MOLT-4, 72 h
How it was run: (§2)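 Cells seeded at 5 × 10⁴ to 7.5 × 10⁴ cells/200 µL with or without serial compound dilutions; incubated at 37 °C for 2 days (L1210) or 3 days (Molt4/C8, CEM). Cell numbers counted with a Coulter counter. CC₅₀ = concentration reducing proliferation by 50% versus untreated controls, read from plots of cell number (% of control) against concentration. Means of at least two independent experiments.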

[5] = system: Human immunodeficiency virus 2; test: Antiviral activity against HIV2 ROD in human CEM cells assessed as protection against virus-induced cytopathicity after 4 days; format: functional, organism-based; conditions: Human immunodeficiency virus 2, ROD, CCRF-CEM, 96 h
How it was run: (§3)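 CEM cells (~3 × 10⁵ cells/mL) infected with ~100 CCID₅₀ per mL of HIV-1 (IIIB) or HIV-2 (ROD), then seeded into wells containing compound dilutions. After 4 days at 37 °C, syncytium (giant cell) formation was examined microscopically. EC₅₀ = concentration protecting CEM cells from HIV cytopathicity by 50%.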

Influenza B virus [6] = test: Antiviral activity against influenza B virus in MDCK cells assessed as reduction of virus-induced cytopathicity by visual cytopathic effect scoring method; format: functional, organism-based
Feline coronavirus = test: Antiviral activity against Feline coronavirus in feline […] cells assessed as inhibition of virus-induced cytopathicity; format: functional, organism-based; conditions: Alphacoronavirus 1
[7] = biological target: Human immunodeficiency virus type 1 reverse transcriptase (Human immunodeficiency virus 1, UniProt Q72547); test: Inhibition of HIV1 reverse transcriptase p66/p51
[8] = biological target: Human immunodeficiency virus type 1 reverse transcriptase (Human immunodeficiency virus 1, UniProt Q72547, Y181I); test: Inhibition of HIV1 reverse transcriptase p66/p51 Y181I mutant
How it was run: (§4)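 Substrate was 0.5 µg poly(rA)/oligo(dT) 10:1 (0.3 µM 3′-OH ends) with 10 µM [³H]dTTP, at 37 °C. Acid-precipitable radioactivity was counted on GF/C filters after TCA washes.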

Punta Toro virus = test: Antiviral activity against Punta Toro virus in african green monkey Vero cells assessed as protection against virus-induced cytopathicity; format: functional, organism-based; how it was run: as §1
Influenza A virus H3N2 [9] = test: Antiviral activity against influenza H3N2 virus in MDCK cells assessed as reduction of virus-induced cytopathicity by visual cytopathic effect scoring method; format: functional, organism-based
Vaccinia virus = test: Antiviral activity against Vaccinia virus Lederle in human HEL cells assessed as protection against virus-induced cytopathicity; format: functional, organism-based; conditions: Orthopoxvirus vaccinia
Influenza A virus H3N2 [10] = test: Antiviral activity against influenza H3N2 virus in MDCK cells assessed as reduction of virus-induced cytopathicity by MTS method; format: functional, organism-based
L1210 = test: Antiproliferative activity against mouse L1210 cells after 2 days; format: cell-based; conditions: L1210, 48 h; how it was run: as §2
[11] = Cytotoxicity against human HEL cells assessed as drug level causing microscopically detectable alteration of normal cell morphology after 3 days; format: cell-based
[12] = Cytotoxicity against human HeLa cells assessed as drug level causing microscopically detectable alteration of normal cell morphology after 3 days; format: cell-based
How it was run: (§5)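 Serial compound dilutions added to confluent HeLa or Vero monolayers. MCC = minimum concentration causing microscopically detectable alteration of cell morphology after 3 days of incubation.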

[13] = Cytotoxicity against african green monkey Vero cells assessed as drug level causing microscopically detectable alteration of normal cell morphology after 3 days; format: cell-based; conditions: chlorocebus sabaeus; how it was run: as §5
Human respirovirus 3 = test: Antiviral activity against Parainfluenza virus type 3 in african green monkey Vero cells assessed as protection against virus-induced cytopathicity; format: functional, organism-based; conditions: Human respirovirus 3, Vero; how it was run: as §1
Human alphaherpesvirus 2 = test: Antiviral activity against HSV2 G in human HEL cells assessed as protection against virus-induced cytopathicity; format: functional, organism-based; conditions: Human alphaherpesvirus 2, strain G; how it was run: as §1
Influenza A virus [14] = test: Antiviral activity against influenza H1N1 virus in MDCK cells assessed as reduction of virus-induced cytopathicity by visual cytopathic effect scoring method; format: functional, organism-based
[15] = system: Vesicular stomatitis virus; test: Antiviral activity against VSV in human HeLa cells assessed as protection against virus-induced cytopathicity; format: functional, organism-based
[16] = system: Human immunodeficiency virus 1; test: Antiviral activity against HIV1 3B in human CEM cells assessed as protection against virus-induced cytopathicity after 4 days; format: functional, organism-based; conditions: Human immunodeficiency virus 1, 3B, CCRF-CEM, 96 h; how it was run: as §3
Influenza A virus [17] = test: Antiviral activity against influenza H1N1 virus in MDCK cells assessed as reduction of virus-induced cytopathicity by MTS method; format: functional, organism-based; conditions: Influenza A virus, H1N1, MDCK
Sindbis virus = test: Antiviral activity against Sindbis virus in african green monkey Vero cells assessed as protection against virus-induced cytopathicity; format: functional, organism-based; how it was run: as §1
Coxsackievirus B4 [18] = test: Antiviral activity against Coxsackievirus B4 in human HeLa cells assessed as protection against virus-induced cytopathicity; format: functional, organism-based; conditions: Enterovirus B; how it was run: as §1
[19] = biological target: Human immunodeficiency virus type 1 reverse transcriptase (Human immunodeficiency virus 1, UniProt Q72547, K103N); test: Inhibition of HIV1 reverse transcriptase p66/p51 K103N mutant; how it was run: as §4
[20] = biological target: Human immunodeficiency virus type 1 reverse transcriptase (Human immunodeficiency virus 1, UniProt Q72547, L100I); test: Inhibition of HIV1 reverse transcriptase p66/p51 L100I mutant; how it was run: as §4
Felid alphaherpesvirus 1 = test: Antiviral activity against Feline herpesvirus in feline […] cells assessed as inhibition of virus-induced cytopathicity; format: functional, organism-based
[21] = system: Vesicular stomatitis virus; test: Antiviral activity against VSV in human HEL cells assessed as protection against virus-induced cytopathicity; format: functional, organism-based
[22] = Cytotoxicity against feline CRFK cells by MTS assay; format: cell-based, Felis catus; conditions: cat
[23] = system: Respiratory syncytial virus; test: Antiviral activity against RSV Long in human HeLa cells assessed as protection against virus-induced cytopathicity; format: functional, organism-based; how it was run: as §1
Influenza B virus [24] = test: Antiviral activity against influenza B virus in MDCK cells assessed as reduction of virus-induced cytopathicity by MTS method; format: functional, organism-based
Coxsackievirus B4 [25] = test: Antiviral activity against Coxsackievirus B4 in african green monkey Vero cells assessed as protection against virus-induced cytopathicity; format: functional, organism-based; conditions: Enterovirus B; how it was run: as §1
CCRF-CEM = test: Antiproliferative activity against human CEM cells after 3 days; format: cell-based; conditions: 72 h; how it was run: as §2
[26] = Cytotoxicity against MDCK cells by MTS assay; format: cell-based, Canis lupus familiaris; conditions: dog
Human alphaherpesvirus 1 [27] = test: Antiviral activity against thymidine kinase deficient and acyclovir resistant HSV1 KOS in human HEL cells assessed as protection against virus-induced cytopathicity; format: functional, organism-based; conditions: Human alphaherpesvirus 1, KOS

Row | SMILES | EC50 (Human alphaherpesvirus 1 [1]) [µM] | MCC [2] [µM] | EC50 [3] [µM] | IC50 [4] [µM] | EC50 [5] [µM] | EC50 (Influenza B virus [6]) [µM] | EC50 (Feline coronavirus) [µM] | EC50 (Punta Toro virus) [µM] | EC50 (Influenza A virus H3N2 [9]) [µM] | EC50 (Vaccinia virus) [µM] | EC50 (Influenza A virus H3N2 [10]) [µM] | IC50 (L1210) [µM] | MCC at 72 h [11] [µM] | MCC at 72 h [12] [µM] | MCC at 72 h [13] [µM] | EC50 (Human respirovirus 3) [µM] | EC50 (Human alphaherpesvirus 2) [µM] | EC50 (Influenza A virus [14]) [µM] | EC50 [15] [µM] | EC50 [16] [µM] | other results
1 | Cc1cc(C)cc(S(=O)(=O)c2c(C(=O)NCCS(N)(=O)=O)[nH]c3ccc(Cl)c(F)c23)c1 | > 20 | 20 | > 20 | 36 | > 10 | > 4 | > 20 | > 20 | > 4 | > 20 | > 4 | 42 | 100 | 100 | 100 | > 20 | > 20 | > 4 | > 20 | 0.0023 | IC50 [7]: ND(Insoluble); IC50 [8]: ND(Insoluble); EC50 (Influenza A virus [17]): > 4 µM; EC50 (Sindbis virus): > 20 µM; EC50 (Coxsackievirus B4 [18]): 7 µM; IC50 [19]: ND(Insoluble); IC50 [20]: ND(Insoluble); EC50 (Felid alphaherpesvirus 1): > 20 µM; EC50 [21]: > 20 µM; CC50 [22]: 34.6 µM; EC50 [23]: 20 µM; EC50 (Influenza B virus [24]): > 4 µM; EC50 (Coxsackievirus B4 [25]): > 20 µM; IC50 (CCRF-CEM): 31 µM; CC50 [26]: 7.4 µM; EC50 (Human alphaherpesvirus 1 [27]): > 20 µM
2 | Cc1cc(C)cc(S(=O)(=O)c2c(C(=O)NCC(N)=O)[nH]c3ccc(Cl)c(F)c23)c1 | > 20 | 20 | > 20 | 34 | > 10 | > 4 | > 20 | > 20 | > 4 | > 20 | > 4 | 53 | 100 | 100 | > 100 | > 20 | > 20 | > 4 | > 20 | 0.0031 | IC50 ([7]; read-out: IC50): 0.025 µM; IC50 ([8]; read-out: IC50): 2.46 µM; EC50 (Influenza A virus [17]): > 4 µM; EC50 (Sindbis virus): > 20 µM; EC50 (Coxsackievirus B4 [18]): 9 µM; IC50 ([19]; read-out: IC50): 1.04 µM; IC50 ([20]; read-out: IC50): 0.319 µM; EC50 (Felid alphaherpesvirus 1): > 20 µM; EC50 [21]: > 20 µM; CC50 [22]: 71 µM; EC50 [23]: 16 µM; EC50 (Influenza B virus [24]): > 4 µM; EC50 (Coxsackievirus B4 [25]): > 20 µM; IC50 (CCRF-CEM): 31 µM; CC50 [26]: 7.6 µM; EC50 (Human alphaherpesvirus 1 [27]): > 20 µM
